One block for each molecule: values may come before it. The source made the active and inactive calls. No cut-off for these calls is given here.
Columns and labels:
[1] = target: T1, Glucocorticoid receptor (Mus musculus) (UniProt P06537); assay: Displacement of [1,2,3-3H]-triamcinolone acetonide from glucocorticoid receptor in soluble fraction of mouse L929 cells at 10^-6 M preincubated for 4 hrs followed by [3H]-triamcinolone acetonide addition measured after 18 hrs by double reciprocal plot analysis; assay type: cell-based
T1 sequence (whole entry): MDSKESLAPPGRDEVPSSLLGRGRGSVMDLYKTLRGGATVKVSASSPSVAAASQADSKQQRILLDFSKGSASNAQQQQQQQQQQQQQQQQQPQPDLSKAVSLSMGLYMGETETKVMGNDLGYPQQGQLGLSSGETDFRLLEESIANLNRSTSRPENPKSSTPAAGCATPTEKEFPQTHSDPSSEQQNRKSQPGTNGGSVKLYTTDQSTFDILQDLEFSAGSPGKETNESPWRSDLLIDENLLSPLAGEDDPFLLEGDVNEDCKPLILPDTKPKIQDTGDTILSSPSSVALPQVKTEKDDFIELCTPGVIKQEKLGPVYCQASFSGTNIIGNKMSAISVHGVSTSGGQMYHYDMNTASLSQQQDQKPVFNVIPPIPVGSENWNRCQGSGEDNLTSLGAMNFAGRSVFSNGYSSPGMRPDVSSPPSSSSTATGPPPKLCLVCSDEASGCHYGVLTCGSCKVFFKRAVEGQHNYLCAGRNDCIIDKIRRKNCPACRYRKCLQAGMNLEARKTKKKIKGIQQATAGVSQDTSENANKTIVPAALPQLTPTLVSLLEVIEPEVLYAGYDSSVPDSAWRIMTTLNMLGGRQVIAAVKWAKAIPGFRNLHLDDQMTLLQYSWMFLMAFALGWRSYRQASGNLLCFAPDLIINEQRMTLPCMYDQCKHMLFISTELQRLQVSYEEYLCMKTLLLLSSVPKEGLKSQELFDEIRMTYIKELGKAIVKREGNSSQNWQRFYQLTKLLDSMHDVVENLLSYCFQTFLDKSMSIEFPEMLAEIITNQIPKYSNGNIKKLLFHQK
Summary of the method: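 L929 100 000g supernatant preincubated 4 h on ice with vehicle, 10⁻⁶ M agent or 10⁻⁷ M cortisol. Varied [3H]triamcinolone acetonide then added, incubation continued 18 h. Bound counted after Sephadex G-25 separation; nonspecific (3×10⁻⁵ M dexamethasone) subtracted. Specific binding plotted against free ligand and in double-reciprocal form.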

[2] = Alkylating activity of the compound assessed as alkylation of 4-(p-nitrobenzyl)pyridine at 10^-4 M after 20 mins by colorimetric analysis; assay type: physicochemical; conditions: 100 µM
[3] = target: T2, Glucocorticoid receptor (Mus musculus, UniProt P06537); assay: Displacement of 2 x 10^-8 M of [1,2,3-3H]-triamcinolone acetonide from glucocorticoid receptor in soluble fraction of mouse L929 cells after 20 hrs; assay type: cell-based; conditions: read-out: Kd(app)
T2 sequence (P06537 whole entry): T1 sequence (whole entry)

[4] = tested on: L929; assay: Growth inhibition of mouse L929 cells after 6 days; assay type: functional, cell-based
Summary of the method: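 L929 mouse fibroblasts in monolayer in Joklik medium, steroids added in DMSO (0.1% of medium volume) early in growth. Cells harvested and counted 6 days later. Mean of three replicate cultures, expressed as percent of vehicle-control growth.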

[5] = Alkylating activity of the compound assessed as alkylation of 4-(p-nitrobenzyl)pyridine at 10^-4 M after 20 mins by colorimetric analysis relative to mechlorethamine; assay type: physicochemical; conditions: 100 µM
[6] = target: T3, Estrogen receptor (Rattus norvegicus, UniProt P06211); assay: Displacement of radiolabeled estradiol from estradiol receptor in rat uterine cytosol; set-up: species or system Uterus
T3 sequence (P06211 whole entry): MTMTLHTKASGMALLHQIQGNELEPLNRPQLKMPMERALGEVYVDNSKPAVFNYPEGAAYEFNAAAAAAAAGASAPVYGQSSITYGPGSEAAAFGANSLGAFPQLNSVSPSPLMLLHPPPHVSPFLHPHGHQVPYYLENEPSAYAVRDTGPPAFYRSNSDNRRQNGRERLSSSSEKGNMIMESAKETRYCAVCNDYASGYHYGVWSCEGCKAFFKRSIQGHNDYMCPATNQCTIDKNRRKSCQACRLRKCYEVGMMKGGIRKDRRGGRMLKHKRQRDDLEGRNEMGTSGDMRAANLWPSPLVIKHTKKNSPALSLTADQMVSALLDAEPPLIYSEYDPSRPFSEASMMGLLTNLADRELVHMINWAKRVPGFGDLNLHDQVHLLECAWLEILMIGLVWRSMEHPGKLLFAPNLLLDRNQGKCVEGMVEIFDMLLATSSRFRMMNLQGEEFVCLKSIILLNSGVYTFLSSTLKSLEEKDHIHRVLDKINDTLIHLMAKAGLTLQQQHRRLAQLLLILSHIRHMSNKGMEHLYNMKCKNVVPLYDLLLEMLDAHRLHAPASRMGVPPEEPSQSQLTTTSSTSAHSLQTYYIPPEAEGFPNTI

[7] = target: T1, Glucocorticoid receptor (Mus musculus); assay: (§1) Displacement of 1 x 10^-8 M of [1,2,3-3H]-triamcinolone acetonide from glucocorticoid receptor in soluble fraction of mouse L929 cells after 20 hrs; assay type: cell-based
[8] = target: T2, Glucocorticoid receptor; assay: as §1; assay type: cell-based
[9] = tested on: L929; assay: Growth inhibition of mouse L929 cells at 3 x 10^-7 M preincubated for 48 hrs followed by compound washout; assay type: functional, cell-based
Summary of the method: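 L929 monolayers (15 mL) dosed day 1, 18 h after seeding, at 3×10⁻⁷ M final, vehicle DMSO. Day 3 medium changed, half switched to steroid-free medium. Medium renewed every other day, cells per bottle counted. Mean and standard error of three replicate cultures.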

[10] = Alkylating activity of the compound assessed as alkylation of 4-(p-nitrobenzyl)pyridine after 20 mins by colorimetric analysis; assay type: physicochemical
Summary of the method: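 Test agent at 10⁻⁴ M in 1% Me₂SO in water; 3 mL aliquots heated 20 min in boiling water bath with 4-(p-nitrobenzyl)pyridine in acetate buffer pH 4.0. Purple adduct developed with 5.0 N NaOH, extracted into ethyl acetate, A540 read exactly 6 min after base. Value read off mechlorethamine standard curve, expressed relative to mechlorethamine.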

Compound: C[C@]12CCC(=O)C=C1CC[C@@H]1[C@@H]2[C@@H](O)C[C@@]2(C)[C@H]1CC[C@]2(O)C(=O)COC(=O)N(CCCl)CCCl
- inhibition [1]: inactive
- Activity [2]: Active
- Kd [3]: 430 nM
- growth inhibition (GI) [4]: Active
- Activity [5]: 20%

Compound: C[C@]12CC[C@@H]3c4ccc(OC(=O)Cc5ccc(N(CCCl)CCCl)cc5)cc4CC[C@H]3[C@@H]1CC[C@@H]2OC(=O)Cc1ccc(N(CCCl)CCCl)cc1 [ESTRADIOL MUSTARD]
- Kd [6]: 3 µM

- inhibition [7]: Active
Compound: C[C@]1(c2ccccc2)O[C@@H]2C[C@H]3[C@@H]4CCC5=CC(=O)C=C[C@]5(C)[C@@]4(F)[C@@H](O)C[C@]3(C)[C@]2(C(=O)CO)O1

- Kd [8]: 190 nM
Compound: C[C@]12CCC(=O)C=C1CC[C@@H]1[C@@H]2[C@@H](O)C[C@@]2(C)[C@H]1CC[C@]2(O)C(=O)COC(=O)CCC(=O)O [HYDROCORTISONE HEMISUCCINATE ANHYDROUS]

- Activity [10]: Not Active
Compound: CC1(C)O[C@@H]2C[C@H]3[C@@H]4CCC5=CC(=O)C=C[C@]5(C)[C@@]4(F)[C@@H](O)C[C@]3(C)[C@]2(C(=O)CO)O1 [TRIAMCINOLONE ACETONIDE]
- growth inhibition (GI) [9]: inactive
- growth inhibition (GI) [4]: Active

- inhibition [7]: inactive
Compound: C[C@]12CCC(=O)C=C1CC[C@@H]1[C@@H]2[C@@H](O)C[C@@]2(C)[C@H]1CC[C@]2(O)C(=O)COP(=O)(O)O

- Activity [10]: Not Active
Compound: C[C@]12CCC(=O)C=C1CC[C@@H]1[C@@H]2[C@@H](O)C[C@@]2(C)[C@H]1CC[C@]2(O)C(=O)CO [HYDROCORTISONE]
- growth inhibition (GI) [4]: Active

Compound: CC1(C)O[C@@H]2C[C@H]3[C@@H]4CCC5=CC(=O)C=C[C@]5(C)[C@@]4(F)[C@@H](O)C[C@]3(C)[C@]2(C(=O)COC(=O)N(CCCl)CCCl)O1
- Activity [2]: Active
- growth inhibition (GI) [9]: inactive
- Kd [3]: 7.5 nM
- growth inhibition (GI) [4]: Active
- Activity [5]: 20%
